The source made the active and inactive calls. The calls are words filed in the database; no cut-off is given here.
What was measured:
[1] = Lipophilicity, log K of the compound in methanol-water mixture by HPLC; type: physicochemical
How it was run: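 Reversed-phase HPLC on a Hypersil BDS C18 column (5 µm, 150 × 4.6 mm) with UV detection at 320 nm. Samples were dissolved in methanol. Mobile phase was methanol at varying volume fractions in 10 mM acetate buffer pH 4, run at 1 mL/min and room temperature. Dead time was taken from injection of acetone dissolved in water.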

Blumeria graminis [2] = assay: Fungistatic activity against Blumeria graminis infested wheat seedling assessed as inhibition of fungal infection at 1000 ug/ml applied as spray after 7 to 14 days under green house conditions relative to control; type: functional
How it was run: (§1)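 Greenhouse test on healthy wheat seedlings with Erysiphe graminis. At the well-developed first-leaf stage, plants were sprayed with compound solution at 1000 or 500 µg/mL, 10 mL of solution per treatment, with three repeats in 9 cm paraffin cups.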

Rhizoctonia solani [3] = assay: Fungistatic activity against Rhizoctonia solani assessed as mycelial growth inhibition at 20 ug/ml after 4 to 8 days relative to control; type: functional; conditions: for inhibition of growth at 20 µg/mL: read-out: GI
How it was run: (§2)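 Compound solutions or suspensions were diluted into PDA agar to final 200 or 20 µg/mL and poured into Petri dishes. Once the agar set, mycelium-covered agar disks of the fungus were placed at three sites on the surface. Linear colony growth was measured after 4-8 days, depending on the culture. Inhibition J = [(C − T)/C] × 100 versus untreated control, reported on a four-degree scale.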

Rhizoctonia solani [4] = assay: Fungistatic activity against Rhizoctonia solani assessed as mycelial growth inhibition at 200 ug/ml after 4 to 8 days relative to control; type: functional; conditions: for inhibition of growth at 200 µg/mL: read-out: GI; how it was run: as §2
Alternaria alternata [5] = assay: Fungistatic activity against Alternaria alternata assessed as mycelial growth inhibition at 20 ug/ml after 4 to 8 days relative to control; type: functional; conditions: for inhibition of growth at 20 µg/mL: read-out: GI; how it was run: as §2
Phytophthora cactorum [6] = assay: Fungistatic activity against Phytophthora cactorum assessed as mycelial growth inhibition at 200 ug/ml after 4 to 8 days relative to control; type: functional; conditions: for inhibition of growth at 200 µg/mL: read-out: GI; how it was run: as §2
Blumeria graminis [7] = assay: Fungistatic activity against Blumeria graminis infested wheat seedling assessed as inhibition of fungal infection at 500 ug/ml applied as spray after 7 to 14 days under green house conditions relative to control; type: functional; how it was run: as §1
Fusarium culmorum [8] = assay: Fungistatic activity against Fusarium culmorum assessed as mycelial growth inhibition at 20 ug/ml after 4 to 8 days relative to control; type: functional; conditions: for inhibition of growth at 20 µg/mL: read-out: GI; how it was run: as §2
Fusarium culmorum [9] = assay: Fungistatic activity against Fusarium culmorum assessed as mycelial growth inhibition at 200 ug/ml after 4 to 8 days relative to control; type: functional; conditions: for inhibition of growth at 200 µg/mL: read-out: GI; how it was run: as §2
Alternaria alternata [10] = assay: Fungistatic activity against Alternaria alternata assessed as mycelial growth inhibition at 200 ug/ml after 4 to 8 days relative to control; type: functional; conditions: for inhibition of growth at 200 µg/mL: read-out: GI; how it was run: as §2
Botrytis cinerea [11] = assay: Fungistatic activity against Botryotinia fuckeliana assessed as mycelial growth inhibition at 20 ug/ml after 4 to 8 days relative to control; type: functional; conditions: for inhibition of growth at 20 µg/mL: read-out: GI; how it was run: as §2
Botrytis cinerea [12] = assay: Fungistatic activity against Botryotinia fuckeliana assessed as mycelial growth inhibition at 200 ug/ml after 4 to 8 days relative to control; type: functional; conditions: for inhibition of growth at 200 µg/mL: read-out: GI; how it was run: as §2
Phytophthora cactorum [13] = assay: Fungistatic activity against Phytophthora cactorum assessed as mycelial growth inhibition at 20 ug/ml after 4 to 8 days relative to control; type: functional; conditions: for inhibition of growth at 20 µg/mL: read-out: GI; how it was run: as §2

Structure (SMILES) | log K [1] | inhibition at 1000 µg/mL (Blumeria graminis [2]) [%] | inhibition of growth at 20 µg/mL (Rhizoctonia solani [3]) [%] | inhibition of growth at 200 µg/mL (Rhizoctonia solani [4]) [%] | inhibition of growth at 20 µg/mL (Alternaria alternata [5]) [%] | inhibition of growth at 200 µg/mL (Phytophthora cactorum [6]) [%] | inhibition at 500 µg/mL (Blumeria graminis [7]) [%] | inhibition of growth at 20 µg/mL (Fusarium culmorum [8]) [%] | inhibition of growth at 200 µg/mL (Fusarium culmorum [9]) [%] | inhibition of growth at 200 µg/mL (Alternaria alternata [10]) [%] | inhibition of growth at 20 µg/mL (Botrytis cinerea [11]) [%] | inhibition of growth at 200 µg/mL (Botrytis cinerea [12]) [%] | inhibition of growth at 20 µg/mL (Phytophthora cactorum [13]) [%] | also measured
CCOC(=O)c1c(C)csc1NC(=S)c1ccc(O)cc1O | -0.28 |  |  |  |  |  |  |  |  |  |  |  |  | 
Oc1ccc(C(=S)NNC(=S)Nc2ccc(F)cc2)c(O)c1 | 0.24 | 0 | 0 | 0 | 0 | 0 | 0 | 0 | 0 | 21 | 0 | 0 | 0 | 
CCOC(=O)Cc1csc(NC(=S)c2ccc(O)cc2O)n1 | 0.048 | 21 | 0 | 0 | 0 | 41 | 0 | 0 | 0 | 21 | 0 | 0 | 0 | 
Oc1ccc(C(=S)NC2=NN(c3ccccc3)CC2)c(O)c1 | 0.643 |  |  |  |  |  |  |  |  |  |  |  |  | 
CCOc1ccc(C(=O)NNC(=S)c2ccc(O)cc2O)cc1 | 0.352 |  |  |  |  |  |  |  |  |  |  |  |  | 
O=C(OC/C=C/c1ccccc1)c1ccccc1NC(=S)c1ccc(O)cc1O | 0.488 | 21 | 21 | 81 | 41 | 81 | 21 | 41 | 81 | 61 | 21 | 61 | 41 | 
Oc1ccc(C(=S)NN=C2c3ccccc3-c3ccccc32)c(O)c1 | 0.232 | 0 | 0 | 0 | 0 | 41 | 0 | 0 | 0 | 41 | 0 | 21 | 0 | 
O=C(NNC(=S)c1ccc(O)cc1O)c1ccncc1 | -0.21 |  |  |  |  |  |  |  |  |  |  |  |  | 
O=C(CC(=O)c1ccc(NC(=S)c2ccc(O)cc2O)cc1)Nc1ccccc1Cl | -0.29 |  |  |  |  |  |  |  |  |  |  |  |  | 
COC(=O)Nc1nc2ccccc2[nH]1 [CARBENDAZIM] |  |  | 81 | 81 |  | 81 |  | 81 | 81 |  |  |  | 81 | growth inhibition (GI) (Alternaria alternata [5]): inactive; growth inhibition (GI) (Alternaria alternata [10]): inactive; growth inhibition (GI) (Botrytis cinerea [11]): inactive; growth inhibition (GI) (Botrytis cinerea [12]): inactive
CC(C)(C)c1cc(NC(=S)c2ccc(O)cc2O)no1 | -0.302 | 21 | 0 | 41 | 21 | 61 | 0 | 21 | 61 | 61 | 0 | 41 | 0 | 
Oc1ccc(C(=S)Nc2ccccc2-c2ccccc2)c(O)c1 | 0.118 | 21 | 0 | 61 | 0 | 81 | 0 | 0 | 61 | 61 | 0 | 61 | 41 | 
Oc1ccc(C(=S)n2c(Cl)nc3ccccc32)c(O)c1 | 0.378 | 41 | 21 | 81 | 21 | 81 | 0 | 0 | 81 | 81 | 0 | 81 | 21 | 
Oc1ccc(C(=S)n2nnc3cc(Cl)ccc32)c(O)c1 | 0.936 | 21 | 21 | 81 | 0 | 81 | 0 | 0 | 81 | 81 | 21 | 81 | 21 | 
Oc1ccc(C(=S)Nc2ccccc2Sc2ccc(Cl)cc2)c(O)c1 | 0.446 | 0 | 0 | 21 | 0 | 0 | 0 | 0 | 21 | 41 | 0 | 0 | 0 | 
Oc1ccc(C(=S)NNc2nncc3ccccc23)c(O)c1 | 0.228 |  |  |  |  |  |  |  |  |  |  |  |  | 
COc1ccc(COC(=O)NNC(=S)c2ccc(O)cc2O)cc1 | 0.103 |  |  |  |  |  |  |  |  |  |  |  |  | 
CC12CC1(C)C(=O)N(c1cc(Cl)cc(Cl)c1)C2=O (centres undefined) [PROCYMIDONE] |  |  |  |  | 81 |  |  |  |  | 81 | 81 | 81 |  | growth inhibition (GI) (Rhizoctonia solani [3]): inactive; growth inhibition (GI) (Rhizoctonia solani [4]): inactive; growth inhibition (GI) (Phytophthora cactorum [6]): inactive; growth inhibition (GI) (Fusarium culmorum [8]): inactive; growth inhibition (GI) (Fusarium culmorum [9]): inactive; growth inhibition (GI) (Phytophthora cactorum [13]): inactive
